Assay results as given in ChEMBL document CHEMBL3856275, “Discovery of Second Generation Reversible Covalent DPP1 Inhibitors Leading to an Oxazepane Amidoacetonitrile Based Clinical Candidate (AZD7986)” (J Med Chem, 2016).
Values after ≈ are worked out from the molar mass of the structure shown. Values belong to the compound of their own block, whether it stands above or below them.

Experiments:
physchem [1] = conditions: octanol/water, pH 7.4
Dipeptidyl peptidase 1 [2] = target: T1, Dipeptidyl peptidase 1 (Homo sapiens, UniProt P53634); test: Inhibition of human recombinant DPP1 using Gly-Arg-AMC as substrate preincubated for 30 mins followed by substrate addition by fluorometric assay
Procedure, shortened: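 Isolated human recombinant DPP1 was run in a fluorometric assay in piperazine-based buffer. Compound was pre-incubated with enzyme for 30 min at rt, then Gly-Arg-AMC dipeptide substrate was added. Data were curve-fitted to give pIC50, as the mean of at least two experiments.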

Dipeptidyl peptidase 1 [3] = target: T1, Dipeptidyl peptidase 1; test: Inhibition of DPP1 in human U937 cells using Gly-Phe-AFC as substrate preincubated for 60 mins followed by substrate addition by fluorescence assay; assay type: cell-based, U-937
[4] = Propionaldehyde reactivity assessed as half life of the compound at pH 7.4 by LC-UV method; assay type: physicochemical
[5] = Intrinsic clearance in human liver microsomes at 1 uM after 5 to 40 mins by LC-MS/MS method; assay type: ADME; conditions: read-out: CLH
[6] = Apparent permeability across apical to basolateral side in human Caco2 cells at 10 uM after 1 hr by LC-MS method; conditions: Caco-2
[7] = target: Voltage-gated inwardly rectifying potassium channel KCNH2 (Homo sapiens, UniProt Q12809)
[8] = Protein binding in human plasma at 10 uM after 6 hrs by LC-MS/MS method; assay type: ADME, cell-free; conditions: read-out: PPB (converted)
[9] = Apparent permeability across basolateral to apical side in human Caco2 cells at 10 uM after 1 hr by LC-MS method; conditions: Caco-2
[10] = Protein binding in rat plasma at 10 uM after 6 hrs by LC-MS/MS method; assay type: ADME, cell-free; conditions: read-out: PPB (converted)
physchem [11] = conditions: buffer, pH 7.4
[12] = Efflux ratio of apparent permeability across basolateral to apical over apical to basolateral side in human Caco2 cells at 10 uM after 1 hr by LC-MS method; conditions: Caco-2
[13] = Intrinsic clearance in rat hepatocytes assessed per 10^6 cells at 1 uM after 10 to 90 mins by LC-MS/MS method; assay type: ADME, cell-based, Hepatocyte
[14] = Half life in Sprague-Dawley rat at 1 mg/kg, iv or 3 mg/kg, po; assay type: ADME, organism-based; conditions: in vivo
[15] = Clearance in Sprague-Dawley rat at 1 mg/kg, iv or 3 mg/kg, po; assay type: ADME, organism-based; conditions: in vivo
[16] = Volume of distribution at steady state in Sprague-Dawley rat at 1 mg/kg, iv or 3 mg/kg, po; assay type: ADME, organism-based; conditions: in vivo, read-out: Vdss
[17] = Intrinsic clearance in human hepatocytes assessed per 10^6 cells at 1 uM after 10 to 90 mins by LC-MS/MS method; assay type: ADME, cell-based, Hepatocyte
[18] = Volume of distribution at steady state in Beagle dog at 1 mg/kg, iv and 2 mg/kg, po; assay type: ADME, organism-based, Canis lupus familiaris; conditions: in vivo, read-out: Vdss
[19] = Protein binding in dog plasma at 10 uM after 6 hrs by LC-MS/MS method; assay type: ADME, cell-free, Canis lupus familiaris; conditions: read-out: PPB (converted)
[20] = Oral bioavailability in Beagle dog at 2 mg/kg; assay type: ADME, organism-based, Canis lupus familiaris; conditions: in vivo
[21] = Intrinsic clearance in dog hepatocytes assessed per 10^6 cells at 1 uM after 10 to 90 mins by LC-MS/MS method; assay type: ADME, cell-based, Canis lupus familiaris, Hepatocyte
[22] = Oral bioavailability in Sprague-Dawley rat at 3 mg/kg; assay type: ADME, organism-based; conditions: in vivo
[23] = Half life in Beagle dog at 1 mg/kg, iv and 2 mg/kg, po; assay type: ADME, organism-based, Canis lupus familiaris; conditions: in vivo
[24] = Clearance in Beagle dog at 1 mg/kg, iv and 2 mg/kg, po; assay type: ADME, organism-based, Canis lupus familiaris; conditions: in vivo

T1 sequence (P53634 25-134 limits assumed): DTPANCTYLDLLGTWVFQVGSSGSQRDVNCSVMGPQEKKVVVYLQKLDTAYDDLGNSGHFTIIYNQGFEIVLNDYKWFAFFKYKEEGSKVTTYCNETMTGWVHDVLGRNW
T1 sequence (P53634 231-394 limits assumed): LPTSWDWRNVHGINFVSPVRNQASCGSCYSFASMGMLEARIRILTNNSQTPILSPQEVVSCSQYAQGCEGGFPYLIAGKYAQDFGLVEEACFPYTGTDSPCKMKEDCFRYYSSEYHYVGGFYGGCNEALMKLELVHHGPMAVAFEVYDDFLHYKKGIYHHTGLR
T1 sequence (P53634 395-463 limits assumed): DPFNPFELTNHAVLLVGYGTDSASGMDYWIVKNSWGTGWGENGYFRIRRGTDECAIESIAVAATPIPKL
Voltage-gated inwardly rectifying potassium channel KCNH2, sequence (Q12809 whole entry): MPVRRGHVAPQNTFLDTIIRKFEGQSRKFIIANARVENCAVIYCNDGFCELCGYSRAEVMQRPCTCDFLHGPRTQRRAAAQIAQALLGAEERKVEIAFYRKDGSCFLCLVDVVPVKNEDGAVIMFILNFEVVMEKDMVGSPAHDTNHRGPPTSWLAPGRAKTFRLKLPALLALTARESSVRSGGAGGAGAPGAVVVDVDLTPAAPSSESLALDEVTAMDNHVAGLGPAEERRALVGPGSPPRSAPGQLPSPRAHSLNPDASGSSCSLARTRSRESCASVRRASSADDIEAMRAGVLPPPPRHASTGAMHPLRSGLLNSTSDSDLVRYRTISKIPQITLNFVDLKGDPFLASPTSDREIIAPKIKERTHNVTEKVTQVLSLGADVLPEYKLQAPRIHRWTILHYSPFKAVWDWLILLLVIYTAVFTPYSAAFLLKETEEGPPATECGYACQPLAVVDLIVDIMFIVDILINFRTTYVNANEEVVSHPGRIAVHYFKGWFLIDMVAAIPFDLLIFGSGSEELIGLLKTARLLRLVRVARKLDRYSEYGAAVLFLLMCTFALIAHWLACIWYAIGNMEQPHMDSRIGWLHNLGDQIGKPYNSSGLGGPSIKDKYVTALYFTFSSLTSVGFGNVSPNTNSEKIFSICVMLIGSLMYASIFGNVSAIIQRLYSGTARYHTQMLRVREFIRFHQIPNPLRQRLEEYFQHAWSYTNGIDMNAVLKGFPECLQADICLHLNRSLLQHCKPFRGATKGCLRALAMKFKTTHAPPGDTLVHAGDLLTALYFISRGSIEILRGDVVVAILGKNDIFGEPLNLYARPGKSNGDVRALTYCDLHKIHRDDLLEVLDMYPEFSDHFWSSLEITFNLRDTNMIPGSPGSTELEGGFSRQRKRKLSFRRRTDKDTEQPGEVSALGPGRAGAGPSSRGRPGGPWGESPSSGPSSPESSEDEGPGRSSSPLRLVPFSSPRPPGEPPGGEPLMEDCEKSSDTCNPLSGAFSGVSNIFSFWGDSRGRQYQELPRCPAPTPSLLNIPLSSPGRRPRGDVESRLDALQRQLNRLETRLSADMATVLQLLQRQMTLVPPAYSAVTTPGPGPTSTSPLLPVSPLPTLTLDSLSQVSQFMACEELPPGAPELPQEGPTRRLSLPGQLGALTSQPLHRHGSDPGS

logD at 10 µM (physchem [1]): 1.4 | IC50 (Dipeptidyl peptidase 1 [2]): 0.398 µM | IC50 (Dipeptidyl peptidase 1 [3]): 0.501 µM | half-life [4]: > 50 h
SMILES: N#Cc1ccc(-c2ccc(C[C@@H](C#N)NC(=O)[C@@H]3CNCCO3)cc2)cc1

microsomal CLint at 1 µM [5]: 13 µL/min/mg | logD at 10 µM (physchem [1]): 2 | Papp A→B at 1 h, 10 µM [6]: 110 nm/s | fraction unbound at 6 h, 10 µM [8]: 0.03 | IC50 (Dipeptidyl peptidase 1 [2]): 0.0398 µM | Papp B→A at 1 h, 10 µM [9]: 230 nm/s | fraction unbound at 6 h, 10 µM [10]: 0.08 | solubility kinetic at 2 h (physchem [11]): 175 µM (≈ 67.6 µg/mL) | efflux ratio at 1 h, 10 µM [12]: 2 | CLH [13]: < 3.5 µL/min/10^6 cells | IC50 (Dipeptidyl peptidase 1 [3]): 0.0316 µM | half-life [4]: > 50 h
SMILES: N#Cc1ccc(-c2ccc(C[C@@H](C#N)NC(=O)[C@@H]3CCCCC[C@@H]3N)cc2)cc1
IC50 [7]: 3.6 µM

IC50 (Dipeptidyl peptidase 1 [2]): 1.26 µM | IC50 (Dipeptidyl peptidase 1 [3]): 0.501 µM | half-life [4]: > 50 h
SMILES: N#Cc1ccc(-c2ccc(C[C@@H](C#N)NC(=O)C3CCCCNC3)cc2)cc1 (mixture of isomers)

logD at 10 µM (physchem [1]): 1.5 | IC50 (Dipeptidyl peptidase 1 [2]): 0.0158 µM | IC50 (Dipeptidyl peptidase 1 [3]): 0.0158 µM
SMILES: Cc1noc2ccc(-c3ccc(C[C@@H](C#N)NC(=O)[C@@H]4CNCCCO4)cc3)cc12

IC50 (Dipeptidyl peptidase 1 [3]): 0.00158 µM
SMILES: CN1C(=O)Cc2ccc(-c3ccc(C[C@@H](C#N)NC(=O)C4(N)CCOCC4)cc3)cc21

logD at 10 µM (physchem [1]): 0.6 | IC50 (Dipeptidyl peptidase 1 [2]): 0.0251 µM
SMILES: Cn1c(=O)cnc2ccc(-c3ccc(C[C@@H](C#N)NC(=O)[C@@H]4CNCCCO4)cc3)cc21

logD at 10 µM (physchem [1]): 0.2 | IC50 (Dipeptidyl peptidase 1 [2]): > 10 µM
SMILES: N#Cc1ccc(-c2ccc(C[C@@H](C#N)NC(=O)[C@H]3CCCNC3)cc2)cc1

logD at 10 µM (physchem [1]): 1.1 | IC50 (Dipeptidyl peptidase 1 [2]): 0.0631 µM | half-life [4]: > 50 h
SMILES: N#Cc1ccc(-c2ccc(C[C@@H](C#N)NC(=O)C3CNCCCO3)cc2)cc1 (mixture of isomers)

logD at 10 µM (physchem [1]): 2.8 | IC50 (Dipeptidyl peptidase 1 [2]): 0.0398 µM
SMILES: N#C[C@H](Cc1ccc(-c2ccc(C(F)(F)F)cc2)cc1)NC(=O)[C@@H]1CNCCCO1

logD at 10 µM (physchem [1]): 1.2 | IC50 (Dipeptidyl peptidase 1 [2]): 6.31 µM | half-life [4]: > 50 h
SMILES: N#Cc1ccc(-c2ccc(C[C@@H](C#N)NC(=O)[C@H]3CNCCCO3)cc2)cc1

IC50 (Dipeptidyl peptidase 1 [2]): 0.316 µM | IC50 (Dipeptidyl peptidase 1 [3]): 0.158 µM | half-life [4]: > 50 h
SMILES: N#Cc1ccc(-c2ccc(C[C@@H](C#N)NC(=O)[C@@H]3CCCC[C@H]3N)cc2)cc1

half-life [14]: 8 h | microsomal CLint at 1 µM [5]: < 14 µL/min/mg | clearance [15]: 0.24 L/h/kg | Vd [16]: 2 L/kg | intrinsic clearance (CLint) [17]: < 3.5 µL/min/10^6 cells | fraction unbound at 6 h, 10 µM [8]: 0.06 | Vd [18]: 9 L/kg | fraction unbound at 6 h, 10 µM [10]: 0.08 | fraction unbound at 6 h, 10 µM [19]: 0.14 | bioavailability [20]: 85% | CLH [21]: < 3.5 µL/min/10^6 cells | bioavailability [22]: 36% | half-life [23]: 16 h | CLH [13]: < 3.5 µL/min/10^6 cells | half-life [4]: > 50 h | clearance [24]: 0.36 L/h/kg
SMILES: CCn1c(=O)oc2ccc(-c3ccc(C[C@@H](C#N)NC(=O)[C@@H]4CNCCCO4)cc3)cc21

logD at 10 µM (physchem [1]): 1.6 | IC50 (Dipeptidyl peptidase 1 [2]): > 10 µM | half-life [4]: > 50 h
SMILES: N#Cc1ccc(-c2ccc(C[C@@H](C#N)NC(=O)[C@H]3CNCCO3)cc2)cc1

microsomal CLint at 1 µM [5]: 9.3 µL/min/mg | logD at 10 µM (physchem [1]): 1.6 | Papp A→B at 1 h, 10 µM [6]: 110 nm/s | fraction unbound at 6 h, 10 µM [8]: 0.07 | IC50 (Dipeptidyl peptidase 1 [2]): 0.0398 µM | Papp B→A at 1 h, 10 µM [9]: 360 nm/s | fraction unbound at 6 h, 10 µM [10]: 0.12 | solubility kinetic at 2 h (physchem [11]): 175 µM (≈ 65.2 µg/mL) | CLH [13]: < 3.5 µL/min/10^6 cells | IC50 (Dipeptidyl peptidase 1 [3]): 0.0398 µM | half-life [4]: > 50 h
SMILES: N#Cc1ccc(-c2ccc(C[C@@H](C#N)NC(=O)[C@@H]3CCCC[C@@H]3N)cc2)cc1

half-life [14]: 8 h | microsomal CLint at 1 µM [5]: < 15 µL/min/mg | clearance [15]: 0.18 L/h/kg | Vd [16]: 2 L/kg | logD at 10 µM (physchem [1]): 1.5 | Papp A→B at 1 h, 10 µM [6]: 110 nm/s | intrinsic clearance (CLint) [17]: < 3.5 µL/min/10^6 cells | fraction unbound at 6 h, 10 µM [8]: 0.07 | IC50 (Dipeptidyl peptidase 1 [2]): 0.00251 µM | Papp B→A at 1 h, 10 µM [9]: 510 nm/s | fraction unbound at 6 h, 10 µM [10]: 0.05 | solubility kinetic at 2 h (physchem [11]): 170 µM (≈ 74.2 µg/mL) | efflux ratio at 1 h, 10 µM [12]: 4.7 | CLH [21]: < 3.5 µL/min/10^6 cells | bioavailability [22]: 26% | CLH [13]: < 3.5 µL/min/10^6 cells | IC50 (Dipeptidyl peptidase 1 [3]): 0.00316 µM | half-life [4]: > 50 h
SMILES: Cn1c(=O)sc2ccc(-c3ccc(C[C@@H](C#N)NC(=O)[C@@H]4CNCCCO4)cc3)cc21
IC50 [7]: 23 µM
